≈ marks a conversion by molar mass, not a printed value. Starred links: 1 amine or outer side, 2 acyl side, 3 side chain; linkers in the order of their positions; H or OH if unused. Non-standard residues stand in square brackets, D forms with d. Residues, ends and D or L forms follow the SMILES beside them. *: point of attachment. X6 = C[C@H](CO[C@H](CC1C[C@H]2CC[C@@H](C1)C2)[C@@H](C)C(=O)[*:2])N[*:1]; dAlaψ(CH2NBu)Nle = CCCC[C@@H](C(=O)[*:2])N(CCCC)C[C@@H](C)N[*:1]; X3 = C[C@H](CO[C@H](CC1CC2(CCC2)C1)[C@@H](C)C(=O)[*:2])N[*:1]; X9 = CCCCCC[C@@H](OCCN[*:1])[C@@H](C)C(=O)[*:2]; Cyclobutyl(trans-3-NH2) = N[C@H]1C[C@H](*)C1; X4 = CCCCCCN(CCN[*:1])[C@@H](C)C(=O)[*:2]; Gly(cHept) = N[C@H](C(=O)O)C1CCCCCC1; aThr = C[C@H](O)[C@H](N)C(=O)O; NMeL = CN[C@@H](CC(C)C)C(=O)O; Chg = N[C@H](C(=O)O)C1CCCCC1; NMeNva = CCC[C@H](NC)C(=O)O; Dap = NC[C@H](N)C(=O)O; X5 = NCCCNCCC*
Key:
[1] = Stability of the compound in human plasma assessed as parent compound remaining after 6 hrs; type: ADME, cell-free; details: read-out: Stabilty
How it was run: (§1)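 Test compound incubated for 6 hour in human or mouse plasma. Stability is reported as the percentage of parent compound remaining.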

[2] = Stability of the compound in mouse plasma assessed as parent compound remaining after 6 hrs; type: ADME, cell-free; details: read-out: Stabilty; how it was run: as §1
[3] = system: Escherichia coli; assay: Inhibition of LspA in Escherichia coli CFT073imp4213 harboring outer membrane-permeable mutant assessed as inhibition of bacterial growth
How it was run: (§2)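 Read-out is the minimum inhibitory concentration, reported in µM.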

[4] = system: Escherichia coli CFT073; assay: Inhibition of LspA in wild type Escherichia coli CFT073 assessed as inhibition of bacterial growth; how it was run: as §2
[5] = Growth inhibition of Staphylococcus aureus USA300
[6] = Lipophilicity, logD of the compound at pH 7.4; details: buffer, pH 7.4, logD
[7] = Stability of the compound in human plasma assessed as parent compound remaining after 24 hrs; type: ADME, cell-free; details: read-out: Stabilty
How it was run: (§3)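 Test compound incubated for 24 hour in human, rat or mouse plasma. Stability is reported as the percentage of parent compound remaining.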

[8] = Stability of the compound in mouse plasma assessed as parent compound remaining after 24 hrs; type: ADME, cell-free; details: read-out: Stabilty; how it was run: as §3
[9] = Stability of the compound in rat plasma assessed as parent compound remaining after 24 hrs; type: ADME, cell-free; details: read-out: Stabilty; how it was run: as §3
[10] = Protein binding in rat plasma; type: ADME, cell-free; details: for fraction unbound: read-out: PPB (converted)
[11] = Protein binding in mouse plasma; type: ADME, cell-free; details: for fraction unbound: read-out: PPB (converted)
[12] = Clearance in rat liver microsomes; type: ADME, Microsome
How it was run: (§4)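 Intrinsic clearance in rat or mouse liver microsomes, expressed in mL/min/kg.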

[13] = Clearance in mouse liver microsomes; type: ADME, Microsome; how it was run: as §4
[14] = Clearance in iv dosed mouse; type: ADME, organism-based; details: in vivo
[15] = Half life in iv dosed mouse; type: ADME, organism-based; details: in vivo
[16] = system: Enterobacter cloacae; assay: Inhibition of LspA in Enterobacter cloacae assessed as inhibition of bacterial growth
[17] = system: Klebsiella pneumoniae; assay: Inhibition of LspA in Klebsiella pneumoniae assessed as inhibition of bacterial growth
[18] = system: Pseudomonas aeruginosa; assay: Inhibition of LspA in Pseudomonas aeruginosa assessed as inhibition of bacterial growth
[19] = system: Acinetobacter baumannii; assay: Inhibition of LspA in Acinetobacter baumannii assessed as inhibition of bacterial growth
[20] = system: Jurkat; assay: Cytotoxicity against human Jurkat cells; type: cell-based
How it was run: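 Jurkat cell growth assay. Result reported as antiproliferative EC50.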

[21] = Stability in mouse plasma assessed as esterase-mediated compound hydrolysis by measuring parent compound remaining after 6 hrs; type: ADME, cell-free; details: read-out: Stabilty; how it was run: as §1
[22] = Clearance in iv dosed rat; type: ADME, organism-based; details: in vivo
[23] = Half life in iv dosed rat; type: ADME, organism-based; details: in vivo

CCCCCC[C@H]1OCCNC(=O)[C@H]([C@H](C)O)NC(=O)[C@H](CN)NC(=O)[C@H](C2CCCCC2)NC(=O)[C@H](CC(C)C)N(C)C(=O)[C@@H]1C (cyclo([Chg][Dap][aThr][X9][NMeL]))
remaining at 6 h [1]: 99% | remaining at 6 h [2]: 96% | MIC [3]: 0.14 µM (≈ 0.0934 µg/mL) | MIC [4]: 8.7 µM (≈ 5.8 µg/mL) | MIC [5]: 100 µM (≈ 66.7 µg/mL)

CCCCCC[C@H]1OC(=O)CNC(=O)[C@H]([C@H](C)O)NC(=O)[C@H](CO)NC(=O)[C@H]([C@H](C)CC)NC(=O)[C@H](CC(C)C)N(C)C(=O)[C@@H]1C
logD [6]: 3.1 | remaining at 24 h [7]: 100% | remaining at 24 h [8]: 2% | remaining at 24 h [9]: 1% | Stabilty [10]: Unstable | Stabilty [11]: Unstable | CLhep predicted [12]: 37 mL/min/kg | CLhep predicted [13]: 81 mL/min/kg | clearance [14]: 286 mL/min/kg | half-life [15]: 0.3 h | MIC [3]: 0.25 µM (≈ 0.164 µg/mL) | MIC [4]: 44 µM (≈ 28.9 µg/mL) | MIC [5]: > 100 µM | MIC [16]: 100 µM (≈ 65.6 µg/mL) | MIC [17]: > 100 µM | MIC [18]: > 100 µM | MIC [19]: > 100 µM | EC50 [20]: > 50 µM | remaining at 6 h [21]: 49%

CCCC[C@H]1C(=O)N(C)[C@@H](CC(C)C)C(=O)N[C@@H](C2CCCCC2)C(=O)N[C@@H](CN)C(=O)N[C@@H]([C@H](C)O)C(=O)N[C@H](C)CN1CCCC (cyclo([Chg][Dap][aThr][dAlaψ(CH2NBu)Nle][NMeL]))
logD [6]: 3.4 | remaining at 24 h [7]: 97% | remaining at 24 h [8]: 89% | remaining at 24 h [9]: 102% | fraction unbound [10]: 0.005 | fraction unbound [11]: 0.004 | CLhep predicted [12]: 27 mL/min/kg | CLhep predicted [13]: 77 mL/min/kg | clearance [22]: 53 mL/min/kg | half-life [23]: 2.6 h | MIC [3]: 0.017 µM (≈ 0.0116 µg/mL) | MIC [4]: 1.6 µM (≈ 1.09 µg/mL) | MIC [5]: 71 µM (≈ 48.3 µg/mL)

CCC[C@H]1C(=O)N[C@@H](C2CCCCCC2)C(=O)N[C@@H](CN)C(=O)N[C@@H](COCCCNCCCN)C(=O)N[C@H](C)CO[C@H](CC2CC3(CCC3)C2)[C@@H](C)C(=O)N1C (cyclo([Dap]S(X5)[X3][NMeNva][Gly(cHept)]))
logD [6]: 0.7 | remaining at 24 h [7]: 103% | remaining at 24 h [8]: 106% | remaining at 24 h [9]: 118% | fraction unbound [10]: 0.025 | fraction unbound [11]: 0.001 | CLhep predicted [13]: 53 mL/min/kg | clearance [14]: 12 mL/min/kg | half-life [15]: 4.6 h | MIC [4]: 1.6 µM (≈ 1.29 µg/mL) | MIC [5]: 18 µM (≈ 14.5 µg/mL) | MIC [16]: 3.1 µM (≈ 2.5 µg/mL) | MIC [17]: 3.1 µM (≈ 2.5 µg/mL) | MIC [18]: 50 µM (≈ 40.3 µg/mL) | MIC [19]: 50 µM (≈ 40.3 µg/mL) | EC50 [20]: > 50 µM

CCC[C@H]1C(=O)N[C@@H](C2CCCCCC2)C(=O)N[C@@H](CN)C(=O)N[C@@H](CO[C@H]2C[C@H](N)C2)C(=O)N[C@H](C)CO[C@H](CC2CC3(CCC3)C2)[C@@H](C)C(=O)N1C (cyclo([Dap]S(Cyclobutyl(trans-3-NH2))[X3][NMeNva][Gly(cHept)]))
logD [6]: 2.2 | remaining at 24 h [7]: 103% | remaining at 24 h [8]: 84% | remaining at 24 h [9]: 90% | fraction unbound [10]: 0.022 | fraction unbound [11]: 0.007 | CLhep predicted [12]: 28 mL/min/kg | CLhep predicted [13]: 48 mL/min/kg | clearance [22]: 40 mL/min/kg | half-life [23]: 3.2 h | clearance [14]: 11 mL/min/kg | half-life [15]: 4 h | MIC [4]: 2.2 µM (≈ 1.67 µg/mL) | MIC [5]: 25 µM (≈ 19 µg/mL) | MIC [16]: 6.3 µM (≈ 4.79 µg/mL) | MIC [17]: 8.8 µM (≈ 6.69 µg/mL) | MIC [18]: 71 µM (≈ 54 µg/mL) | MIC [19]: 18 µM (≈ 13.7 µg/mL)

CCCC[C@H]1C(=O)N(C)[C@@H](CCC)C(=O)N[C@@H](C2CCCCC2)C(=O)N[C@@H](CN)C(=O)N[C@@H](CO[C@H]2C[C@H](N)C2)C(=O)N[C@H](C)CN1CCCC (cyclo([Chg][Dap]S(Cyclobutyl(trans-3-NH2))[dAlaψ(CH2NBu)Nle][NMeNva]))
logD [6]: 1.5 | remaining at 24 h [7]: 105% | remaining at 24 h [8]: 55% | remaining at 24 h [9]: 58% | fraction unbound [10]: 0.047 | fraction unbound [11]: 0.026 | CLhep predicted [12]: < 6.1 mL/min/kg | CLhep predicted [13]: 32 mL/min/kg | clearance [22]: 24 mL/min/kg | half-life [23]: 6.8 h | MIC [4]: 6.3 µM (≈ 4.54 µg/mL) | MIC [5]: 50 µM (≈ 36.1 µg/mL) | MIC [17]: 25 µM (≈ 18 µg/mL) | MIC [18]: 100 µM (≈ 72.1 µg/mL) | MIC [19]: 25 µM (≈ 18 µg/mL)

CCC[C@H]1C(=O)N[C@@H](C2CCCCCC2)C(=O)N[C@@H](CN)C(=O)N[C@@H](COCCCNCCCN)C(=O)N[C@H](C)CO[C@H](CC2C[C@H]3CC[C@@H](C2)C3)[C@@H](C)C(=O)N1C (stereo partly drawn) (cyclo([Dap]S(X5)[X6][NMeNva][Gly(cHept)]))
logD [6]: 0.2 | fraction unbound [10]: 0.026 | fraction unbound [11]: 0.004 | clearance [14]: 68 mL/min/kg | half-life [15]: 2.5 h | MIC [4]: 0.78 µM (≈ 0.639 µg/mL) | MIC [5]: 12 µM (≈ 9.83 µg/mL) | MIC [16]: 1.6 µM (≈ 1.31 µg/mL) | MIC [17]: 1.6 µM (≈ 1.31 µg/mL) | MIC [18]: 12 µM (≈ 9.83 µg/mL) | MIC [19]: 25 µM (≈ 20.5 µg/mL) | EC50 [20]: > 100 µM

CCC[C@H]1C(=O)N[C@@H](C2CCCCCC2)C(=O)N[C@@H](CN)C(=O)N[C@@H](CO[C@H]2C[C@H](N)C2)C(=O)N[C@H](C)CO[C@H](CC2C[C@H]3CC[C@@H](C2)C3)[C@@H](C)C(=O)N1C (stereo partly drawn) (cyclo([Dap]S(Cyclobutyl(trans-3-NH2))[X6][NMeNva][Gly(cHept)]))
logD [6]: 1.7 | remaining at 24 h [7]: 99% | remaining at 24 h [8]: 95% | remaining at 24 h [9]: 94% | fraction unbound [10]: 0.026 | fraction unbound [11]: 0.003 | CLhep predicted [12]: 21 mL/min/kg | CLhep predicted [13]: 41 mL/min/kg | clearance [22]: 15 mL/min/kg | half-life [23]: 5.8 h | clearance [14]: 17 mL/min/kg | half-life [15]: 2.1 h | MIC [4]: 0.78 µM (≈ 0.604 µg/mL) | MIC [5]: 50 µM (≈ 38.7 µg/mL) | MIC [16]: 3.1 µM (≈ 2.4 µg/mL) | MIC [17]: 8.8 µM (≈ 6.81 µg/mL) | MIC [18]: 100 µM (≈ 77.4 µg/mL) | MIC [19]: 25 µM (≈ 19.4 µg/mL) | EC50 [20]: > 100 µM

CCCCCCN1CCNC(=O)[C@H](CO[C@H]2C[C@H](N)C2)NC(=O)[C@H](CN)NC(=O)[C@H](C2CCCCC2)NC(=O)[C@H](CC(C)C)N(C)C(=O)[C@@H]1C (cyclo([Chg][Dap]S(Cyclobutyl(trans-3-NH2))[X4][NMeL]))
logD [6]: 1 | remaining at 24 h [7]: 110% | remaining at 24 h [8]: 95% | remaining at 24 h [9]: 60% | fraction unbound [10]: 0.043 | fraction unbound [11]: 0.03 | CLhep predicted [12]: 26 mL/min/kg | CLhep predicted [13]: 34 mL/min/kg | clearance [22]: 8.7 mL/min/kg | half-life [23]: 1.6 h | MIC [4]: 6.3 µM (≈ 4.45 µg/mL) | MIC [5]: 100 µM (≈ 70.7 µg/mL) | MIC [17]: 100 µM (≈ 70.7 µg/mL) | MIC [18]: > 100 µM | MIC [19]: > 100 µM | EC50 [20]: > 100 µM
